Activity calls are given as the source filed them. The rule behind the calls is not given here.
Tests used:
Type in all cases: functional, organism-based
[1] = system: Staphylococcus aureus; test: Antimicrobial activity against methicillin-resistant Staphylococcus aureus isolate 134/93 after 18 hrs
[2] = system: Sporobolomyces salmonicolor; test: Antimicrobial activity against Sporidiobolus salmonicolor isolate 549 after 18 hrs
How it was run: (§1)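 Ciprofloxacin and amphotericin B were run alongside as reference antimicrobials.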

[3] = system: Escherichia coli; test: Antimicrobial activity against Escherichia coli isolate 458 after 18 hrs; how it was run: as §1

Row | Compound | Activity [1] | Activity [2] | Activity [3]
1 | COc1cc2c3c(ccc(-c4ccccc4)c3c1O)C(=O)OC2OC (configuration not stated) | Active | – | –
2 | COC1=Cc2cn([C@H](CC(C)C)C(=O)O)c(=O)c3ccc(-c4ccccc4)c(c23)C1=O | inactive | inactive | inactive
3 | O=C1C(O)=Cc2c3n(c(=O)c4ccc(-c5ccccc5)c1c24)[C@H](C(=O)O)CS3 | inactive | inactive | inactive
4 | CC(C)C[C@H](C(=O)O)n1cc2c3c(c(-c4ccccc4)ccc3c1=O)C(=O)C(O)=C2 | inactive | inactive | inactive
5 | O=C1OCc2cc(O)c(O)c3c(-c4ccccc4)ccc1c23 | – | Active | Active
6 | COC1OC(=O)c2ccc(-c3ccccc3)c3c(O)c(O)cc1c23 (configuration not stated) | Active | – | –
7 | O=C1C(O)=Cc2cn(CCO)c(=O)c3ccc(-c4ccccc4)c1c23 | inactive | inactive | inactive
8 | O=C1C(O)=Cc2cn([C@@H](Cc3ccccc3)C(=O)O)c(=O)c3ccc(-c4ccccc4)c1c23 | inactive | inactive | inactive
9 | O=C1C(O)=Cc2cn([C@H](Cc3ccccc3)C(=O)O)c(=O)c3ccc(-c4ccccc4)c1c23 | inactive | inactive | inactive
10 | O=C1OC(O)c2cc(O)c(O)c3c(-c4ccccc4)ccc1c23 (configuration not stated) | Active | – | –
11 | COC1=Cc2cn([C@@H](Cc3ccc(O)cc3)C(=O)O)c(=O)c3ccc(-c4ccccc4)c(c23)C1=O | inactive | inactive | inactive
12 | O=C(O)CC(=O)OC[C@H]1O[C@@H](Oc2c(O)cc3c4c(ccc(-c5ccccc5)c24)C(=O)OC3)[C@H](O)[C@@H](O)[C@@H]1O | – | Active | Active
13 | O=C1OC(C(=O)O)c2cc(O)c(O[C@@H]3O[C@H](CO)[C@@H](O)[C@H](O)[C@H]3O)c3c(-c4ccccc4)ccc1c23 (some centres not stated) | – | Active | Active
14 | CSCC[C@@H](C(=O)O)n1cc2c3c(c(-c4ccccc4)ccc3c1=O)C(=O)C(O)=C2 | inactive | inactive | inactive
15 | O=C(O)c1cn(C2CC2)c2cc(N3CCNCC3)c(F)cc2c1=O | – | Active | Active
16 | COC1=Cc2cn([C@H](Cc3ccccc3)C(=O)O)c(=O)c3ccc(-c4ccccc4)c(c23)C1=O | inactive | inactive | inactive
17 | O=C1C(O)=Cc2cn(CCCC[C@@H](C(=O)O)n3cc4c5c(c(-c6ccccc6)ccc5c3=O)C(=O)C(O)=C4)c(=O)c3ccc(-c4ccccc4)c1c23 | inactive | inactive | inactive
18 | C[C@@H]1[C@H](O)[C@@H](C)/C=C/C=C/C=C/C=C/C=C/C=C/C=C/[C@H](O[C@@H]2O[C@H](C)[C@@H](O)[C@H](N)[C@@H]2O)C[C@@H]2O[C@](O)(C[C@@H](O)C[C@@H](O)[C@H](O)CC[C@@H](O)C[C@@H](O)CC(=O)O[C@H]1C)C[C@H](O)[C@H]2C(=O)O | – | Active | Active
19 | COC1=Cc2cn([C@@H](Cc3ccccc3)C(=O)O)c(=O)c3ccc(-c4ccccc4)c(c23)C1=O | inactive | inactive | inactive
20 | O=C1OC(C(=O)O)c2cc(O)c(O)c3c(-c4ccccc4)ccc1c23 (configuration not stated) | – | Active | Active
21 | COC1=Cc2cn([C@@H](Cc3c[nH]c4ccccc34)C(=O)O)c(=O)c3ccc(-c4ccccc4)c(c23)C1=O | inactive | inactive | inactive
22 | O=C1C(O)=Cc2coc(=O)c3ccc(-c4ccccc4)c1c23 | Active | – | –
23 | COc1cc2c3c(ccc(-c4ccccc4)c3c1O[C@@H]1O[C@H](COC(=O)CC(=O)O)[C@@H](O)[C@H](O)[C@H]1O)C(=O)OC2 | – | Active | Active
24 | CC(C)C[C@@H](C(=O)O)n1cc2c3c(c(-c4ccccc4)ccc3c1=O)C(=O)C(O)=C2 | inactive | inactive | inactive
